Source: PubChem
Rows were chosen to be rich in hits. Some 3% of all compounds tested hit in one or more screens of this group.
S1P3 ag = human S1P3 receptor agonists, primary screen, cell-based, primary and confirmation, NFAT-BLA reporter | Sphingosine 1-phosphate receptor 3 (Homo sapiens), Q99500 | S1P3 NFAT-BLA reporter cells, agonism, FRET ratio; relative to 1 µM S1P, basal subtracted | activation, % at 4.5 µM | hit rate 0.1% among 60,000;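 active = activation above the screen-wide mean plus 3 SD, cut at about 4.5% in these data, passing the limit was not always enough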
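Material: Human S1P3 NFAT-BLA reporter CHO cells | Incubation: Overnight plating, 4 h compound 37 °C, 2 h substrate RT | Signal: FRET β-lactamase substrate fluorescence, excitation 405 nm, 460/535 nm emission ratio, background-subtracted | Compound: 4.5 µM final, single dose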
5HT1E ag = 5-HT1E receptor agonists, primary screen, cell-based, HTS | 5-hydroxytryptamine receptor 1E (Homo sapiens), P28566 | CHO 5-HT1E Ga15 NFAT-bla reporter, FRET; 0% DMSO wells, 100% control agonist wells | activation, % at 6 µM | hit rate 0.69% among 65,000;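 active = activation above a set limit, the screen-wide mean activation plus 3 SD, cut at about 8.5% in these data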;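 also: 100% = positive control agonist at 1 µM giving full maximal response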
Target sequence (P28566 whole entry, looked up): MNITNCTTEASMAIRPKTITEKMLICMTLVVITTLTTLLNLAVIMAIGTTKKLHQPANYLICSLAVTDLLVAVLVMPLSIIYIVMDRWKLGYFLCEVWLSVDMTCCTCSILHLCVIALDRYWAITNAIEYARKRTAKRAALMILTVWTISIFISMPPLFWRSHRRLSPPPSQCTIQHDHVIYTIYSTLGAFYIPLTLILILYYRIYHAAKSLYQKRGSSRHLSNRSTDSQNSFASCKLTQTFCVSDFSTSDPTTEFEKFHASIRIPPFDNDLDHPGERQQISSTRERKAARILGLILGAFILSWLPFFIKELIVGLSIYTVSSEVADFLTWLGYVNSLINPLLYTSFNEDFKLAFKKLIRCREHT
S1P1 ag pot = S1P1 agonists and agonism potentiators, primary screen, cell-based, primary and confirmation screens, CRE-bla reporter | activation, % at 9.5 µM | AID 449, 2006 | hit rate 0.57% among 56,000 | S1P1 CRE-bla cells, forskolin, beta-lactamase FRET, potentiator mode; S1P1 agonist co-added at EC20, 2 nM; 100% = saturating reference agonist, 0% = basal | Sphingosine 1-phosphate receptor 1 (Homo sapiens), P21453;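 active = activation above a cutoff set at the mean activation of all tested compounds plus 3 SD, cut at about 54% in these data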;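 also: forskolin at 4 µM as EC80 and the EC20 agonist is SEW2871; 100% = SEW2871 at its EC100 plus forskolin at EC80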
Target sequence (P21453 whole entry, looked up): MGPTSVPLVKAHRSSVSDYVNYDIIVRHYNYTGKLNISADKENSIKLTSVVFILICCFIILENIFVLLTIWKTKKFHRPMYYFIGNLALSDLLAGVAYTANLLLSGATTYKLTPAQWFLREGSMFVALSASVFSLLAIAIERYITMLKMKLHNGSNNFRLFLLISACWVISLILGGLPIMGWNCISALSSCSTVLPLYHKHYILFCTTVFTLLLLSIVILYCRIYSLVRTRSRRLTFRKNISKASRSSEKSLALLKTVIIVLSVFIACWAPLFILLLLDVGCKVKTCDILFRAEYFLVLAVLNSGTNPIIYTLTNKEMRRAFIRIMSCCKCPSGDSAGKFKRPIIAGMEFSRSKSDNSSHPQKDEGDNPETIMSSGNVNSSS
5HT1a ag = human 5-HT1a receptor agonists, primary screen, cell-based, CHO, Ga15 NFAT-bla reporter; CHO 5-HT1a Ga15 NFAT-bla reporter, FRET ratio; 0% basal, 100% maximal reference agonist; hit rate 0.56% among 65,000; activation, % at 10 µM; 5-hydroxytryptamine receptor 1A (Homo sapiens), P08908; AID 567, 2006;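 active = activation above the screen-wide mean activation plus 3 SD, cut at about 19% in these data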;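 also: 0% = DMSO wells and 100% = 5-CT at EC100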
5HT1a antag = human 5-HT1a receptor antagonists, primary screen, cell-based, CHO, Ga15 NFAT-bla reporter; 5-hydroxytryptamine receptor 1A (Homo sapiens), P08908; CHO 5-HT1a Ga15 NFAT-bla reporter, antagonist mode; inhibition, % at 10 µM; hit rate 0.68% among 62,000; AID 612, 2007;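 active = inhibition above the mean of all tested compounds plus 3 SD, cut at about 43% in these data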;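 also: receptor stimulated by 5-CT agonist at 100 nM near EC80; beta-lactamase reporter measured by ratiometric fluorescence of a cleavable substrate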
HTR1E antagonist = 5-HT1E receptor antagonists, primary screen, cell-based, HTS | CHO 5-HT1E Ga15 NFAT-bla reporter, FRET, antagonist | 5-hydroxytryptamine receptor 1E (Homo sapiens), P28566 | AID 571, 2007 | hit rate 0.99% among 65,000 | inhibition, % at 6 µM;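 active = inhibition above a set limit, the mean inhibition across every tested compound plus 3 SD, cut at about 29% in these data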;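 also: signal is the 460 over 535 nm emission ratio of beta-lactamase substrate; 0% = agonist plus DMSO wells and 100% = wells without agonist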
An asterisk follows results filed as active; · = no result given.

SMILES | S1P3 ag | 5HT1E ag | S1P1 ag pot | 5HT1a ag | 5HT1a antag | HTR1E antagonist
Cc1cc(N2CCOCC2)nc(SCC(=O)c2ccccc2)n1 | · | 0.0 | · | 1.9 | -5.8 | 1.8
CCCCC(c1nnnn1CC1CCCO1)N1CCN(c2cccc(C)c2C)CC1 (stereo unspecified) | -1.0 | 37.9* | 14.1 | 0.8 | 38.4 | 3.1
N#Cc1nc(COc2ccccc2)oc1N1CCC(Cc2ccccc2)CC1 | -1.1 | -0.8 | 8.2 | -3.5 | 48.7* | 2.2
Cc1cccc(N2CCN(CCNC(=O)c3cc4c(s3)CS(=O)(=O)C4)CC2)c1C | · | 12.8* | · | 36.5* | 41.6 | -5.4
COc1ccc(C2C(C(=O)Nc3ccccc3)=C(C)Nc3nc(CCCO)nn32)cc1 (stereo unspecified) | -1.1 | -1.6 | 1.8 | -2.4 | -6.0 | 6.4
N#Cc1cc2c(=O)n3ccccc3nc2n(CCN2CCOCC2)c1=O | -0.5 | 28.4* | -35.8 | 3.8 | -4.9 | -5.2
CCOC(=O)N1CCC(N2Cc3cccc(C(=O)O)c3C2=O)CC1 | -1.1 | 0.2 | -16.1 | 82.9* | -2.5 | -6.4
CCCC(=O)Nc1ccc(-c2nc3cc(C)c(C)cc3o2)c(O)c1 | -1.0 | 0.3 | 38.4 | -0.7 | -9.4 | -7.4
COc1ccccc1N=c1scc(-c2ccc3c(c2)NC(=O)CO3)n1CC1CCCO1 (stereo unspecified) | 0.9 | 0.1 | 7.7 | 0.6 | 5.6 | -2.4
COc1ccccc1NC(=O)c1cc2ccc(O)cc2o/c1=N\O | 0.1 | 1.3 | -3.9 | 3.2 | 7.3 | 16.9
COc1ccc(C(c2nnnn2CC2CCCO2)N2CCN(c3cccc(C)c3C)CC2)cc1 (stereo unspecified) | -0.7 | 2.8 | 10.8 | -2.3 | 23.9 | 6.0
Cc1ccc(-c2nn(C)c(=O)c3ccccc23)cc1S(=O)(=O)N1CCCC1 | -0.1 | 1.6 | -49.9 | 0.0 | 9.9 | 35.9*
CCOc1ccccc1OCCCCCc1c(C)n[nH]c1C | 0.3 | -1.0 | 88.8* | -0.2 | 19.8 | 4.9
COc1ccccc1-c1cc(C(F)(F)F)nc(S(=O)(=O)CCCC(=O)Nc2cc(C)on2)n1 | -0.5 | 0.4 | 12.0 | -4.9 | 10.5 | 45.7*
O=c1[nH]c2ccccc2n1CCCSc1cnc2ccccc2n1 | -0.4 | 2.0 | 44.8 | 1.1 | 18.0 | 9.9
Cc1cc(NC(=O)CCCSc2nc(-c3ccco3)cc(C(F)(F)F)n2)no1 | -1.1 | 6.4 | · | 0.3 | -1.3 | -6.3
COc1ccc(-c2nnc3sc(-c4cccs4)nn23)cc1OC | 0.2 | 1.3 | -29.3 | 0.6 | -16.3 | 35.8*
CCC(c1nnnn1Cc1ccc2c(c1)OCO2)N1CCN(c2ccc(F)cc2)CC1 (stereo unspecified) | -1.5 | -1.1 | -7.3 | -2.0 | 43.7* | 7.6
COc1ccccc1CNC(=O)c1nnc(Cc2ccc(Cl)cc2)o1 | -1.2 | 0.7 | 4.8 | 19.5* | -6.6 | -2.5
CCn1c(=O)c2cc(S(=O)(=O)NC3CCCCC3)ccc2n(CC)c1=O | -0.4 | 0.2 | · | 0.6 | -15.4 | 5.8
CCOC(=O)c1nn(-c2ccccc2)c(C#N)c1NC(=O)c1nn(CC)cc1Br | -0.8 | 0.0 | -44.1 | 1.6 | 17.1 | 54.4*
CCCN1CCN(CCCNC(=O)Cn2cc3c(n2)CCCC3)CC1 | 0.3 | -0.6 | -32.6 | -2.0 | 9.7 | -4.0
Nc1nonc1-c1nc2ccccc2n1Cc1ccc(F)cc1Cl | -0.6 | 0.3 | 1.0 | -3.4 | 62.7* | 18.5
CCOCCCNS(=O)(=O)c1ccc(Br)cc1 | -1.4 | 0.0 | · | -1.5 | -8.8 | -4.9
COC(=O)c1ccc(CC(=O)c2ccc(O)cc2O)o1 | 0.1 | 0.1 | 13.6 | 0.3 | -18.2 | 10.7
SMILES | S1P3 ag | 5HT1E ag | S1P1 ag pot | 5HT1a ag | 5HT1a antag | HTR1E antagonist
CCOc1ccc(C)cc1S(=O)(=O)NC1CCCCC1 | -0.9 | -0.4 | 31.9 | -1.5 | 17.1 | 7.4
O=S1(=O)CCC(SCc2nc3sccn3c2Br)C1 (stereo unspecified) | -0.7 | -0.2 | -9.3 | -1.1 | 0.0 | 2.3
COC(=O)CSc1nnc([C@H](Cc2ccccc2)NC(=O)OC(C)(C)C)o1 | 0.2 | -0.7 | -6.5 | 0.1 | 2.4 | 2.5
CC(C)C(=O)NC(c1ccco1)c1ccc2cccnc2c1O (stereo unspecified) | -2.1 | -1.4 | 3.7 | -1.0 | 39.3 | 30.1*
Cc1noc(C)c1COC(=O)CCCc1c[nH]c2ccccc12 | -0.3 | 0.0 | 19.6 | -1.2 | 15.3 | -1.0
O=C(CN1CCN(Cc2ccccc2)CC1)c1ccc(Br)cc1 | -0.9 | 1.7 | -3.1 | 22.4* | -1.8 | -3.6
CCN1CCN(C(=O)CS(=O)Cc2nc(-c3ccc(OC)cc3)oc2C)CC1 (stereo unspecified) | -0.6 | 0.3 | 2.0 | -2.7 | -10.2 | -4.1
COc1ccc(-c2nn3c(-c4cccc(C)c4)nnc3s2)cc1OC | -0.2 | 2.5 | -67.5 | 3.4 | -18.6 | 18.0
O=C(NCC1CCCO1)c1cc2n(n1)C(C(F)(F)F)CC(c1ccc(F)cc1)N2 (stereo unspecified) | 0.0 | 0.4 | -0.8 | -3.5 | -8.5 | -6.5
Cc1nc2ccccn2c1/C(O)=C1\C(=O)C(=O)N(CCCN(C)C)C1c1ccc(Cl)cc1 (stereo unspecified) | 0.1 | 0.1 | -19.1 | -0.6 | 1.3 | 3.4
Cc1cc(N2CCOCC2)nc(NCc2ccccc2)n1 | -2.2 | -0.1 | 58.9* | -3.7 | 3.6 | 32.6*
C/C=C/Cn1c(SCc2ccc(C)cc2)nc2c1c(=O)[nH]c(=O)n2C | -0.7 | 1.6 | -49.6 | 0.4 | -1.3 | 29.9*
Cc1cc(Oc2ccccc2)nc2ccc(O)cc12 | -1.2 | -1.1 | 2.2 | -3.3 | 15.9 | 8.6
CC(=O)c1ccc(OCCCC(=O)OCC(=O)N2CCN(c3ccccc3)CC2)cc1 | 0.4 | -0.3 | 4.0 | -2.6 | 12.7 | 3.0
CN(Cc1cccs1)S(=O)(=O)c1cccs1 | -0.5 | 1.1 | -2.0 | -2.1 | 6.6 | 1.0
O=C(NCN1CCN(c2ccccc2F)CC1)c1ccccc1 | -0.5 | 10.3* | -0.7 | -2.0 | 14.6 | -2.0
